Test results published in ChEMBL document CHEMBL1132767, “Design and synthesis of piperidinyl piperidine analogues as potent and selective M2 muscarinic receptor antagonists” (Bioorg Med Chem Lett, 2000).

Target: T1, Muscarinic acetylcholine receptor M1 (Homo sapiens, UniProt P11229)
T1 sequence (P11229 whole entry): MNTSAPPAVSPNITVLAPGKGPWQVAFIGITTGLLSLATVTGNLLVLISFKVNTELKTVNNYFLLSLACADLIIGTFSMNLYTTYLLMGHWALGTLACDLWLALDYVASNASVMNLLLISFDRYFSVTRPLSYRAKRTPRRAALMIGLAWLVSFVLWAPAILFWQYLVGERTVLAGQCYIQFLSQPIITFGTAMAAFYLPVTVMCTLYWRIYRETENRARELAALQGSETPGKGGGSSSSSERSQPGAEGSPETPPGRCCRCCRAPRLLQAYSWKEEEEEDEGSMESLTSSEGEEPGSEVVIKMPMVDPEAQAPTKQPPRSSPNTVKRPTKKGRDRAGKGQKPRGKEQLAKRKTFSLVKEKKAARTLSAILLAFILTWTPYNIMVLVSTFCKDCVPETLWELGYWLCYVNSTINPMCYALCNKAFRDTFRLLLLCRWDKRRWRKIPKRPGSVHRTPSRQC
Assay: Binding affinity against Muscarinic acetylcholine receptor M1 expressed in CHO-K1 cells
Assay type: cell-based
Method in brief: (§1)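 Competition binding against 180 pM [³H]QNB in 10 mM potassium phosphate buffer, pH 7.4, containing 1% DMSO and 0.4% methylcellulose. Incubated 120 min at room temperature to equilibrium. Bound and free label separated by filtration. Nonspecific binding defined with 0.5 mM atropine. Protein adjusted to give 700–1500 cpm specific binding. [³H]QNB Kd for each subtype from saturation binding over 5–2500 pM.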

Row | SMILES | Ki [nM]
1 | C=C(c1ccc(S(=O)(=O)c2ccc(OC)cc2)cc1)C1CCN(C2CCN(C(=O)OCC)CC2)CC1 | 6.5
2 | C=C(c1ccc(S(=O)(=O)c2ccc(OC)cc2)cc1)C1CCN(C2CCNCC2)CC1 | 9.1
3 | C=C(c1ccc(S(=O)(=O)c2ccc(OC)cc2)cc1)C1CCN(C2CCN(C(=O)CCC)CC2)CC1 | 42
4 | C=C(c1ccc(S(=O)(=O)c2ccc(OC)cc2)cc1)C1CCN(C2CCN(S(=O)(=O)CCC)CC2)CC1 | 25.7

Target: Muscarinic acetylcholine receptor M3 (Homo sapiens, UniProt P20309)
Sequence (P20309 whole entry): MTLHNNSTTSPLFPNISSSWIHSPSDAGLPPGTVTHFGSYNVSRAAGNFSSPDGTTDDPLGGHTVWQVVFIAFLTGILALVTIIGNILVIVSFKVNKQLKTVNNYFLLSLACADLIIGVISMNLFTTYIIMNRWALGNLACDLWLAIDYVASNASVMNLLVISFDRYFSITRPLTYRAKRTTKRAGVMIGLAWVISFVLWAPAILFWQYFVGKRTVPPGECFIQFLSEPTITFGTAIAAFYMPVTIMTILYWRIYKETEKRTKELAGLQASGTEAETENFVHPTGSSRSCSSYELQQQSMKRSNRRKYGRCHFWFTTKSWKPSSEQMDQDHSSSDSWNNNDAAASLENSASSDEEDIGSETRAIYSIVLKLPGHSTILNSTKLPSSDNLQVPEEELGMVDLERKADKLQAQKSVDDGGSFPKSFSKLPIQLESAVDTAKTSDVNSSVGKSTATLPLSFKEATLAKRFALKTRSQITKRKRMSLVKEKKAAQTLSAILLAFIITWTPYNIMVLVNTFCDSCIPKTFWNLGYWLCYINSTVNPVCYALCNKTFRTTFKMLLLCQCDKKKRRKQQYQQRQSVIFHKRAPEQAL
Assay: Binding affinity against Muscarinic acetylcholine receptor M3 expressed in CHO-K1 cells
Assay type: cell-based
Method in brief: as §1

Row | SMILES | Ki [nM]
5 | C=C(c1ccc(S(=O)(=O)c2ccc(OC)cc2)cc1)C1CCN(C2CCN(C(=O)OCC)CC2)CC1 | 3.7
6 | C=C(c1ccc(S(=O)(=O)c2ccc(OC)cc2)cc1)C1CCN(C2CCNCC2)CC1 | 3.4
7 | C=C(c1ccc(S(=O)(=O)c2ccc(OC)cc2)cc1)C1CCN(C2CCN(C(=O)CCC)CC2)CC1 | 122
8 | C=C(c1ccc(S(=O)(=O)c2ccc(OC)cc2)cc1)C1CCN(C2CCN(S(=O)(=O)CCC)CC2)CC1 | 10.1

Target: T2, Muscarinic acetylcholine receptor M2 (Homo sapiens, UniProt P08172)
T2 sequence (P08172 whole entry): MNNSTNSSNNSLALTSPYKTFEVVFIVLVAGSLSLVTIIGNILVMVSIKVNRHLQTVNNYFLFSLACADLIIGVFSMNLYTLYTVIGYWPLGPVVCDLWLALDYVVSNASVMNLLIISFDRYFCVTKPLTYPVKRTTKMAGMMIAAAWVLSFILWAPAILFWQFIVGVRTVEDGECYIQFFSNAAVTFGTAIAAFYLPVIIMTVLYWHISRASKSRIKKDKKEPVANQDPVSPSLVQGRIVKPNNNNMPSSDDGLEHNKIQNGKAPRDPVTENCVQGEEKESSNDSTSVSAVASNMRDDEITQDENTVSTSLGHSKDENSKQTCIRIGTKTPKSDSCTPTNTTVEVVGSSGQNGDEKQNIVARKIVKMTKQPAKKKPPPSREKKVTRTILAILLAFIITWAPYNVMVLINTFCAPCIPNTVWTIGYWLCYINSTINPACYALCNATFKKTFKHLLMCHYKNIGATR
Assay: Binding affinity against Muscarinic acetylcholine receptor M2 stably expressed in CHO-K1 cells.
Assay type: cell-based
Method in brief: as §1

Row | SMILES | Ki [nM]
9 | C=C(c1ccc(S(=O)(=O)c2ccc(OC)cc2)cc1)C1CCN(C2CCN(S(=O)(=O)Cc3ccccc3)CC2)CC1 | 1.45
10 | C=C(c1ccc(S(=O)(=O)c2ccc(OC)cc2)cc1)C1CCN(C2CCN(C(=O)CC)CC2)CC1 | 3.8
11 | C=C(c1ccc(S(=O)(=O)c2ccc(OC)cc2)cc1)C1CCN(C2CCN(C(=O)C(C)C)CC2)CC1 | 2.2
12 | C=C(c1ccc(S(=O)(=O)c2ccc(OC)cc2)cc1)C1CCN(C2CCNCC2)CC1 | 1.14
13 | C=C(c1ccc(S(=O)(=O)c2ccc(OC)cc2)cc1)C1CCN(C2CCN(S(=O)(=O)CCCC)CC2)CC1 | 0.38
14 | C=C(c1ccc(S(=O)(=O)c2ccc(OC)cc2)cc1)C1CCN(C2CCN(C(=O)OCc3ccccc3)CC2)CC1 | 0.45
15 | C=C(c1ccc(S(=O)(=O)c2ccc(OC)cc2)cc1)C1CCN(C2CCN(C(=O)Cc3ccccc3)CC2)CC1 | 2.99
16 | C=C(c1ccc(S(=O)(=O)c2ccc(OC)cc2)cc1)C1CCN(C2CCN(S(=O)(=O)CC)CC2)CC1 | 0.46
17 | C=C(c1ccc(S(=O)(=O)c2ccc(OC)cc2)cc1)C1CCN(C2CCN(C(=O)OC)CC2)CC1 | 0.99
18 | C=C(c1ccc(S(=O)(=O)c2ccc(OC)cc2)cc1)C1CCN(C2CCN(C(=O)OCCC)CC2)CC1 | 0.59
19 | C=C(c1ccc(S(=O)(=O)c2ccc(OC)cc2)cc1)C1CCN(C2CCN(C(=O)OC(C)C)CC2)CC1 | 0.41

Next, values leading:

Row | Ki [nM] | SMILES
20 | 0.3 | C=C(c1ccc(S(=O)(=O)c2ccc(OC)cc2)cc1)C1CCN(C2CCN(C(=O)OCC(C)C)CC2)CC1
21 | 0.35 | C=C(c1ccc(S(=O)(=O)c2ccc(OC)cc2)cc1)C1CCN(C2CCN(C(=O)OCCCC)CC2)CC1
22 | 0.11 | C=C(c1ccc(S(=O)(=O)c2ccc(OC)cc2)cc1)C1CCN(C2CCN(C(=O)OCC)CC2)CC1
23 | 0.26 | C=C(c1ccc(S(=O)(=O)c2ccc(OC)cc2)cc1)C1CCN(C2CCN(C(=O)C3CC3)CC2)CC1
24 | 0.36 | C=C(c1ccc(S(=O)(=O)c2ccc(OC)cc2)cc1)C1CCN(C2CCN(S(=O)(=O)c3ccccc3)CC2)CC1
25 | 0.38 | C=C(c1ccc(S(=O)(=O)c2ccc(OC)cc2)cc1)C1CCN(C2CCN(C(=O)CCC)CC2)CC1
26 | 0.29 | C=C(c1ccc(S(=O)(=O)c2ccc(OC)cc2)cc1)C1CCN(C2CCN(S(=O)(=O)CCC)CC2)CC1
27 | 0.16 | C=C(c1ccc(S(=O)(=O)c2ccc(OC)cc2)cc1)C1CCN(C2CCN(S(=O)(=O)C(C)C)CC2)CC1

Target: Muscarinic acetylcholine receptors; M1 & M2 (Homo sapiens) (UniProt P11229+P08172)
Assay: Binding affinity towards M1 receptor compared to M2 receptor.
Assay type: protein assay

Row | SMILES | Selectivity
28 | C=C(c1ccc(S(=O)(=O)c2ccc(OC)cc2)cc1)C1CCN(C2CCN(S(=O)(=O)Cc3ccccc3)CC2)CC1 | 23
29 | C=C(c1ccc(S(=O)(=O)c2ccc(OC)cc2)cc1)C1CCN(C2CCN(C(=O)CC)CC2)CC1 | 16
30 | C=C(c1ccc(S(=O)(=O)c2ccc(OC)cc2)cc1)C1CCN(C2CCN(C(=O)C(C)C)CC2)CC1 | 53
31 | C=C(c1ccc(S(=O)(=O)c2ccc(OC)cc2)cc1)C1CCN(C2CCNCC2)CC1 | 8
32 | C=C(c1ccc(S(=O)(=O)c2ccc(OC)cc2)cc1)C1CCN(C2CCN(S(=O)(=O)CCCC)CC2)CC1 | 150
33 | C=C(c1ccc(S(=O)(=O)c2ccc(OC)cc2)cc1)C1CCN(C2CCN(C(=O)OCc3ccccc3)CC2)CC1 | 24
34 | C=C(c1ccc(S(=O)(=O)c2ccc(OC)cc2)cc1)C1CCN(C2CCCCC2)CC1 | 16
35 | C=C(c1ccc(S(=O)(=O)c2ccc(OC)cc2)cc1)C1CCN(C2CCN(C(=O)Cc3ccccc3)CC2)CC1 | 32
36 | C=C(c1ccc(S(=O)(=O)c2ccc(OC)cc2)cc1)C1CCN(C2CCN(S(=O)(=O)CC)CC2)CC1 | 162
37 | C=C(c1ccc(S(=O)(=O)c2ccc(OC)cc2)cc1)C1CCN(C2CCN(C(=O)OC)CC2)CC1 | 61
38 | C=C(c1ccc(S(=O)(=O)c2ccc(OC)cc2)cc1)C1CCN(C2CCN(C(=O)OCCC)CC2)CC1 | 69
39 | C=C(c1ccc(S(=O)(=O)c2ccc(OC)cc2)cc1)C1CCN(C2CCN(C(=O)OC(C)C)CC2)CC1 | 36

Results, then the compound that gave them:

Row | Selectivity | SMILES
40 | 35 | C=C(c1ccc(S(=O)(=O)c2ccc(OC)cc2)cc1)C1CCN(C2CCN(C(=O)OCC(C)C)CC2)CC1
41 | 28 | C=C(c1ccc(S(=O)(=O)c2ccc(OC)cc2)cc1)C1CCN(C2CCN(C(=O)OCCCC)CC2)CC1
42 | 59 | C=C(c1ccc(S(=O)(=O)c2ccc(OC)cc2)cc1)C1CCN(C2CCN(C(=O)OCC)CC2)CC1
43 | 262 | C=C(c1ccc(S(=O)(=O)c2ccc(OC)cc2)cc1)C1CCN(C2CCN(C(=O)C3CC3)CC2)CC1
44 | 104 | C=C(c1ccc(S(=O)(=O)c2ccc(OC)cc2)cc1)C1CCN(C2CCN(S(=O)(=O)c3ccccc3)CC2)CC1
45 | 111 | C=C(c1ccc(S(=O)(=O)c2ccc(OC)cc2)cc1)C1CCN(C2CCN(C(=O)CCC)CC2)CC1
46 | 89 | C=C(c1ccc(S(=O)(=O)c2ccc(OC)cc2)cc1)C1CCN(C2CCN(S(=O)(=O)CCC)CC2)CC1
47 | 198 | C=C(c1ccc(S(=O)(=O)c2ccc(OC)cc2)cc1)C1CCN(C2CCN(S(=O)(=O)C(C)C)CC2)CC1

Target: Muscarinic acetylcholine receptors; M2 & M3 (Homo sapiens) (UniProt P20309+P08172)
Sequence (P20309 whole entry, looked up, one chain of several): as the sequence (P20309 whole entry) above
Assay: Binding affinity towards M3 receptor compared to M2 receptor.
Assay type: protein assay

Row | SMILES | Selectivity
48 | C=C(c1ccc(S(=O)(=O)c2ccc(OC)cc2)cc1)C1CCN(C2CCN(S(=O)(=O)Cc3ccccc3)CC2)CC1 | 54
49 | C=C(c1ccc(S(=O)(=O)c2ccc(OC)cc2)cc1)C1CCN(C2CCN(C(=O)CC)CC2)CC1 | 13
50 | C=C(c1ccc(S(=O)(=O)c2ccc(OC)cc2)cc1)C1CCN(C2CCN(C(=O)C(C)C)CC2)CC1 | 40
51 | C=C(c1ccc(S(=O)(=O)c2ccc(OC)cc2)cc1)C1CCN(C2CCNCC2)CC1 | 3
52 | C=C(c1ccc(S(=O)(=O)c2ccc(OC)cc2)cc1)C1CCN(C2CCN(S(=O)(=O)CCCC)CC2)CC1 | 405
53 | C=C(c1ccc(S(=O)(=O)c2ccc(OC)cc2)cc1)C1CCN(C2CCCCC2)CC1 | 3
54 | C=C(c1ccc(S(=O)(=O)c2ccc(OC)cc2)cc1)C1CCN(C2CCN(C(=O)Cc3ccccc3)CC2)CC1 | 48
55 | C=C(c1ccc(S(=O)(=O)c2ccc(OC)cc2)cc1)C1CCN(C2CCN(S(=O)(=O)CC)CC2)CC1 | 382
56 | C=C(c1ccc(S(=O)(=O)c2ccc(OC)cc2)cc1)C1CCN(C2CCN(C(=O)OC)CC2)CC1 | 55
57 | C=C(c1ccc(S(=O)(=O)c2ccc(OC)cc2)cc1)C1CCN(C2CCN(C(=O)OCCC)CC2)CC1 | 40

Second part, the compound after the results:

Row | Selectivity | SMILES
58 | 34 | C=C(c1ccc(S(=O)(=O)c2ccc(OC)cc2)cc1)C1CCN(C2CCN(C(=O)OCC)CC2)CC1
59 | 260 | C=C(c1ccc(S(=O)(=O)c2ccc(OC)cc2)cc1)C1CCN(C2CCN(C(=O)C3CC3)CC2)CC1
60 | 558 | C=C(c1ccc(S(=O)(=O)c2ccc(OC)cc2)cc1)C1CCN(C2CCN(S(=O)(=O)c3ccccc3)CC2)CC1
61 | 324 | C=C(c1ccc(S(=O)(=O)c2ccc(OC)cc2)cc1)C1CCN(C2CCN(C(=O)CCC)CC2)CC1
62 | 35 | C=C(c1ccc(S(=O)(=O)c2ccc(OC)cc2)cc1)C1CCN(C2CCN(S(=O)(=O)CCC)CC2)CC1
63 | 440 | C=C(c1ccc(S(=O)(=O)c2ccc(OC)cc2)cc1)C1CCN(C2CCN(S(=O)(=O)C(C)C)CC2)CC1
